SKN-1 block – C. elegans SKN-1 inhibition; actives 0.49% (n = 360,000); C. elegans VP596 Pgst-4::GFP/RFP ratio, acrylamide-induced, 24 h; inhibition, % at 21.8 µM;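 active = interference check ratio from 0.5 to 1.5 plus GFP to RFP signal ratio inhibition reaching or exceeding a fixed threshold, cut at about 30% in these data, passing the limit was not always enough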
PABP polyA inh – blocks human PABP binding to poly(A) RNA. P11940. fluorescence polarization. calls only at 35 µM. actives 1% (n = 290,000). AID 2014;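 note: calls also rest on retests at 20 µM and on dose response follow-up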
Target sequence (P11940 whole entry, looked up): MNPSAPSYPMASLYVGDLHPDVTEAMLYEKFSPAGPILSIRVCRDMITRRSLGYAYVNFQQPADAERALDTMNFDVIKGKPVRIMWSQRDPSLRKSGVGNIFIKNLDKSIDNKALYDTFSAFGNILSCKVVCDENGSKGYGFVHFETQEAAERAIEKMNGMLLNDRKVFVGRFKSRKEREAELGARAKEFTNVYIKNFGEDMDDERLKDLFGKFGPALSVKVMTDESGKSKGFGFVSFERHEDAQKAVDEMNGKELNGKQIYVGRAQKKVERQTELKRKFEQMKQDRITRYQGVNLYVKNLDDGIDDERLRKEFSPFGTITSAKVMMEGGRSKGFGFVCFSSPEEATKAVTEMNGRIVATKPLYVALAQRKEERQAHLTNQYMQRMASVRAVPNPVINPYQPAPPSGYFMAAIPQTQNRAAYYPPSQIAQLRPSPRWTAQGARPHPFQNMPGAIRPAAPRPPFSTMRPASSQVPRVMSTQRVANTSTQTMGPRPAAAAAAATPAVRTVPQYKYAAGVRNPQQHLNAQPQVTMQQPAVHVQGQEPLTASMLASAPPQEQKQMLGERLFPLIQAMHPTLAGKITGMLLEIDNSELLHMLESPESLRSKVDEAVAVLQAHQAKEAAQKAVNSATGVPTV
eIF4H inh – inhibitors of RNA binding by human eIF4H; Q15056; eIF4H fluorescence polarization binding assay; inhibition, % at 35 µM; actives 0.94% (n = 290,000); AID 2012;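 note: calls also rest on retests at 20 µM and on dose response follow-up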
MT1-MMP act inh – inhibitors of human MT1-MMP activation; GFP/RFP ratio change, % at 20 µM; actives 0.061% (n = 360,000); AID 651647; HT1080 RFP-PRO-GFP cells, GFP/RFP ratio fluorescence, overnight; percent of plate control window, DMSO zero; P50281;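 active = GFP/RFP ratio change of at least 30% with cell ATP level not reduced by more than half and red fluorescence within 50% of control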
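Assay system: HT1080 cells carrying an RFP-PRO-GFP reporter | Dosing: Single dose of 20 µM compound, 1% DMSO final | Incubation: Cells overnight before dosing, compound overnight, 37 °C, 5% CO2 | Evaluation: GFP/RFP fluorescence ratio | Control set: DMSO and RFP-L50D-GFP cell wells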
PABP1 MLLE inh – inhibitors of microRNA-mediated deadenylation, human PABP1 MLLE binding. P11940. GST-MLLE / FITC-PAM2 fluorescence polarization. inhibition, % at 20 µM. actives 0.36% (n = 360,000). AID 588489; in the data active = inhibition above about 35%, passing the limit was not always enough;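 note: plate controls were DMSO wells with GST-MLLE for no effect and wells lacking GST-MLLE protein for full effect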
The depositor's hits bear a star; i = inactive; ? = inconclusive; · = no result given; + = active, no number. A selection: hits, their analogues and other compounds. The true share with any hit is near 1.8%. Unless noted, the rule behind the calls is not given here.

SMILES	SKN-1 block	PABP polyA inh	eIF4H inh	MT1-MMP act inh	PABP1 MLLE inh
C[C@H]1CCCCO[C@H](CN(C)C(=O)C2CCCCC2)[C@@H](C)CN([C@@H](C)CO)C(=O)c2cc(NC(=O)NC3CCCCC3)ccc2O1	-4.4	·	·	5.1	-6.9
Oc1ccc(C=NNC(=S)Nc2ccccc2)nc1	44.6*	·	·	5.6	31.6
CC(C)OC(=O)[C@H]1[C@H](c2ccc(Cl)cc2)[C@@](C#N)(C(N)=O)[C@@H]2C=CC(C(N)=O)=CN21	2.0	+	53.3*	-9.9	2.0
COC12CC(=O)C(C(C)=O)=C(O)C1(C)c1c(O)c(C)c(O)c(C(C)=O)c1O2 (stereo unspecified)	-1.1	·	·	2.8	-92.2
CC(C)c1ccc(NC(=O)Nc2nc(C(N)c3ccccc3)cs2)cc1 (stereo unspecified)	6.4	·	·	-1.6	-1.3
C/C=C(\C)C(=O)OC1[C@H](OC(C)=O)C2(CO)C(CC1(C)C)C1=CCC3C4(C)CCC(O[C@@H]5O[C@H](C(=O)O)[C@@H](O[C@@H]6O[C@H](CO)[C@@H](O)[C@H](O)[C@H]6O)[C@H](O)[C@H]5O[C@H]5O[C@H](CO)[C@@H](O)[C@H](O)[C@H]5O)[C@](C)(CO)C4CCC3(C)[C@]1(C)C[C@H]2O (stereo partly specified)	7.5	·	·	-4.6	-8.0
Cc1cc(NC(=O)CSc2nncn2-c2ccccc2)no1	9.3	i	-3.3	-4.1	-4.7
O=c1[nH]c(/C=C\c2cccc(O)c2)nc(O)c1[N+](=O)[O-]	11.3	i	5.1	-0.7	11.2
CSc1ccc(Cl)c(C(=O)N2CCN(c3ncccn3)CC2)c1	5.1	·	·	0.0	-0.6
CCOCCCn1c(=S)[nH]c2cc(C(=O)NCCc3ccc(OC)c(OC)c3)ccc2c1=O	5.4	i	13.8	-1.4	-80.1
O=C(c1cccs1)N1C[C@@H](n2cc(-c3ccc(F)cc3)nn2)[C@H](O)C[C@@H]1c1ccccc1	-5.1	·	·	1.3	7.4
CCN1C(=O)/C(=C2/C(=O)N3c4c(cc(OC(C)=O)cc42)C(C)=CC3(C)C)SC1=S	6.8	i	3.3	2.8	18.7
c1ccc(CSc2nnc(-c3ccco3)n2Cc2ccco2)cc1	4.9	i	-2.6	-3.9	-19.7
CN1C(=O)N(C)c2ccc(C=O)c3cccc1c23	14.6	i	?	-8.1	58.1*
COc1cccc(OC)c1C(=O)NC(=S)Nc1cc(-c2nc3ccccc3[nH]2)ccc1Cl	5.7	i	+	9.3	16.4
CCN(CC)CCCN1C(=O)C(O)=C(C(=O)c2ccc(C)o2)C1c1ccc(C)o1 (stereo unspecified)	15.5	+	18.3	-0.9	0.1
O=C(Nc1nc2c(s1)CCc1ccccc1-2)c1ccco1	41.4*	i	-2.4	-3.7	-14.4
N/C(=N\OC(=O)c1ccc(Cl)c(Cl)c1)c1ccccn1	35.0*	i	-1.4	-1.7	3.6
O=[N+]([O-])c1cccc(/C=C/c2ccccn2)c1	35.8*	i	-5.4	0.2	4.5
Cc1ccc(-c2nnn(CC(=O)NCC3COCCO3)n2)o1 (stereo unspecified)	41.7*	i	5.9	-11.4	4.8
Cn1c(=Nc2ccc(N3CCOCC3)cc2)ccc2ccccc21	5.5	i	-0.6	-6.8	-96.4
C=CCOc1ccc2c(CC)cc(=O)oc2c1C	72.5*	i	9.9	-5.0	-1.3
COc1ccc(C(=O)Nn2cnnc2)cc1OC	-5.5	+	88.7*	6.3	0.8
CCCCN1C(=O)C(CC(=O)NCc2ccco2)CC(C(=O)N(C(C)C)C(C)C)=C1C (stereo unspecified)	2.0	·	·	2.2	-2.8
O=C(CSC1=NCCS1)NC(NC(=O)CSC1=NCCS1)c1ccccc1	5.8	i	-6.1	2.3	20.7
SMILES	SKN-1 block	PABP polyA inh	eIF4H inh	MT1-MMP act inh	PABP1 MLLE inh
CCN1CCN(c2ccc(S(=O)(=O)N3CCCCC3)cc2NC(=O)c2ccc([N+](=O)[O-])s2)CC1	3.2	·	·	2.8	-50.4
N#CC12COC3(CCCCC3C1(C#N)C#N)OC2=N (stereo unspecified)	44.8	?	?	-9.6	49.1*
CN(Cc1cnccn1)Cc1c(C(=O)N2CCc3ccccc3C2)nc2ccc(Cl)cn12	-14.7	i	16.8	-2.8	10.3
COc1cc(/C=C/C(=O)Nc2cc(S(=O)(=O)N3CCOCC3)ccc2N2CCCC2)cc(OC)c1OC	-4.8	i	-6.6	0.7	39.8*
CCN1C(N(C)CCc2cccs2)=N[C@@H](c2ccccc2)C(C(=O)OC)=C1C	14.2	+	-0.1	-4.2	-100.8
Cc1ccc(NC(=S)C2=C(O)c3sccc3N(C)S2(=O)=O)cc1	11.1	i	-4.2	-10.4	40.7*
CCN(CC)c1ccc(/C=C2\CCC(/C=C(/C#N)C(=O)Nc3ccccc3F)=C2N2CCOCC2)cc1	32.6	·	·	62.2	-56.1
COC(=O)[C@@]12C[C@@H](CC(=O)NCC3CCCCC3)C(=O)N(Cc3ccc4c(c3)OCO4)C1=CCC(C)(C)C2	0.1	·	·	-2.0	·
CN1CCN(c2cc(N3CCN(C(=O)c4ccco4)CC3)c3c4c(onc24)-c2ccccc2C3=O)CC1	57.6	+	92.6*	-3.4	-99.3
Cc1ccc(NC(=O)c2sc3nc4c(c(-c5ccco5)c3c2N)CCC4)cc1	-11.4	+	82.0*	-35.3	-9.5
C=CCSc1nnc2c(n1)OC(c1c(C)[nH]n(-c3ccccc3)c1=O)Nc1ccccc1-2 (stereo unspecified)	-10.2	+	?	3.4	6.8
c1ccc(CCn2cccc2)nc1	1.7	·	·	0.7	8.0
Cc1ccc(NC(=O)/C(=C\c2ccc([N+](=O)[O-])cc2)NC(=O)c2ccccc2)cc1	8.5	i	-9.9	0.7	-10.2
NC(=O)NC(=O)COC(=O)c1ccc(Cl)c(S(=O)(=O)N(Cc2ccccc2)c2ccc(Cl)cc2)c1	5.1	+	83.4	5.1	7.5
O=C(Nc1ncccc1O)c1ccc(Cl)c(S(=O)(=O)N2CCCCC2)c1	-2.4	·	·	4.9	7.5
CCOc1ccc(C(=O)NCC(c2cccs2)N(C)C)cc1OCC (stereo unspecified)	-10.7	i	86.6*	-2.7	0.2
CC1(C)C(=O)Nc2ccccc2N1C(=O)COc1ccc(S(=O)(=O)N2CCOCC2)cc1Cl	9.1	+	64.3	-1.1	-19.6
OC(c1ccco1)c1nc(-c2cccs2)cs1 (stereo unspecified)	8.2	·	·	-0.4	-4.3
N#C[C@H]1[C@H](c2ccccc2)[C@](C#N)(C(=O)c2ccccc2)[C@@H]2C=Cc3ccccc3N21	·	i	5.8	·	·
CCCCCc1ccc(C(=O)CCCC)c(=S)[nH]1	-6.3	i	6.8	-20.7	38.0*
C[C@H](O)[C@H](O)[C@H]1CNc2nc(N)[nH]c(=O)c2N1	14.8	·	·	-3.5	89.2*
CC(NS(=O)(=O)c1ccc(OCC(=O)N2CCOCC2)c(Cl)c1)c1ccccc1 (stereo unspecified)	37.6*	i	6.7	1.9	-2.0
Cc1ccc(S(=O)(=O)CCSc2nc(C)cc(C(F)(F)F)c2C#N)cc1	19.8	+	83.0*	-21.4	-18.9
Cc1csc2c(=O)sc(NC(=O)c3ccco3)nc12	25.2	i	-0.5	2.1	32.5
CN1C(=O)N(C)c2ccc(Br)c3cccc1c23	14.6	i	-4.2	-3.9	-3.6
CN(c1ccc(OCC(=O)OCC(=O)Nc2ccc(Br)cc2)cc1)S(=O)(=O)c1cccs1	6.5	i	-8.8	-1.9	-11.8
Nc1c(C(=O)Nc2ccccc2)sc2nc3c(c(-c4ccco4)c12)CCCC3	10.5	i	19.8	-3.7	-12.2
Cc1ccc(NC(=O)c2cc(N3C(=O)C=CC3=O)ccc2Cl)cc1C	1.4	+	?	-5.0	23.8

Compound activity deposited in PubChem BioAssay by Sanford-Burnham Center for Chemical Genomics.
